Screens: PubChem, several laboratories
The full list was thinned out, with hits kept by preference.
Lipid droplet: inhibitors of hepatocyte lipid droplet formation, primary screen, imaging, high-throughput imaging, BODIPY stain; AML12 mouse hepatocytes, oleate lipid droplets; inhibition, % at 6.5 µM; actives 0.4% (n = 240,000);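 active = lipid droplet intensity inhibited by at least 50%, with more than 500 cells counted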
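Assay system: AML12 hepatocytes (mouse); Probe or stimulus: oleic acid at 100 µM to induce lipid droplet formation; Dosing: compound at 6.5 µM only; Schedule: compound with oleate, overnight; Detection: fluorescence imaging, 20x objective, two fields per well; Measure: % inhibition of lipid droplet signal.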
L major viab: Leishmania major promastigote growth inhibition, primary screen | Leishmania major promastigotes, resazurin fluorescence viability | inhibition, % at 10 µM | actives 9% (n = 200,000) | AID 1063, 2008; in the data active = inhibition above about 50%;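 also: promastigotes grown with compound for 44 hours at 28 °C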
Redox H2O2 prof: compounds producing H2O2 with reducing agent – biochemical, NIH compound library profiling, artefact control for MLSCN library redox annotation, primary screen; DTT-dependent redox cycling H2O2, phenol red/HRP absorbance; 100% = 100 µM peroxide control, 0% = buffer; activation, % at 10 µM; actives 0.03% (n = 200,000);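 active = activation of at least 50% relative to the plate's high and low controls in the primary single-dose screen; inactive = activation below 50%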;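 also: compound incubated with DTT at 0.8 mM final as the reducing agent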
T cruzi inh: inhibitors of intracellular T. cruzi growth, primary screen, luminescence, NIH3T3 host cells | T. cruzi beta-gal in NIH3T3, 90 h | inhibition, % (test concentration not listed) | actives 1.4% (n = 300,000);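 active = mean inhibition across valid replicates above about 55%, limit read from the data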;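 also: signal also drops with host cell toxicity which is not excluded here; higher percent means less beta-gal luminescence so fewer parasites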
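Assay system: NIH/3T3 host cells with β-galactosidase reporter T. cruzi; input: 5,000 host fibroblasts per well; compound: single 50 nL compound addition per well in DMSO; timing: ≥90 h infection period, 3 h prior cell attachment; measured by: GalScreen β-gal luminescence, detergent lysis, 60 min; evaluation: percent inhibition of parasite-derived β-gal signal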
MPTP inh: mitochondrial permeability transition pore inhibitors, primary screen, biochemical, isolated mouse mitochondria, absorbance; actives 1.4% (n = 360,000); Ca2+ swelling absorbance, 30 min; AID 602449, 2012; inhibition, % at 10 µM;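 active = inhibition of 50% or more, scaled per plate between neutral and stimulator controls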
Rh123 counter: fluorescence retest of MPTP screen hits in isolated mitochondria, single concentration; shares compounds with MPTP inh; membrane potential, Rhodamine 123 fluorescence; inhibition, % at 10 µM; actives 78% (n = 5,000); AID 624504, 2012; in the data active = inhibition above about 22%
Each line names hits and unclear results; the compound was inactive in the other large screens (follow-up assays come after a bar, where shown).

Cc1csc(NC(=O)CCc2c(C)nc3cc(-c4ccc(Cl)cc4)nn3c2C)n1	none (no result: T cruzi inh)
Cc1ccccc1CN(C)CC(=O)NC(C)CCc1ccccc1 (stereo not drawn)	none
CC(C)N1C(=O)S/C(=C/c2ccc(Sc3nc4ccccc4[nH]3)o2)C1=O	L major viab 83, MPTP inh 100 | Rh123 counter 88
Nc1nc2ccc(Cl)cc2cc1C(=O)NCCc1c[nH]c2ccccc12	MPTP inh 84.0 (no result: Lipid droplet, L major viab, Redox H2O2 prof, T cruzi inh) | Rh123 counter 91.0
COC(=O)c1ccc(/C(O)=C(\C#N)c2nc3ccccc3s2)cc1	MPTP inh 74 (no result: Lipid droplet) | Rh123 counter 53
CCCCNC(=O)N1CCCC(C(=O)c2cc(C)c(OC)c(C)c2)C1 (stereo not drawn)	none (no result: L major viab, Redox H2O2 prof)
CN(C)CC/C=C1\c2ccccc2Sc2cc(F)c(Cl)cc21	none (no result: Lipid droplet, L major viab, Redox H2O2 prof)
CCOC(=O)c1ccc(Oc2cn[nH]c2-c2ccc(O)cc2O)cc1	MPTP inh 55 (no result: L major viab, Redox H2O2 prof) | Rh123 counter 26
